GSIS activator = GLuc luminescence reporter in INS-1E cells, primary screen for activators of glucose-dependent secretion of insulin | INS-1E GLuc reporter insulin secretion, 2-3 h | activation, % at 16.6 µM | hit rate 0.61% among 370,000 | AID 743287;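 active = lowest replicate activation of at least 40%, so every replicate reaches that level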;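 note: 0% = median of neutral control wells and 100% = median of IBMX positive control wells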
Cneo AK release = Cryptococcus neoformans lysis via adenylate kinase release. C. neoformans lysis, adenylate kinase release luminescence, 4 h; normalised: neutral wells 0, clomiphene wells 100. lysis activity, % at 15 µM. hit rate 0.2% among 360,000. AID 651654;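 active = mean lysis activity across replicates of at least 80%, whatever share of replicates individually reach that level; inactive = mean lysis activity below 80%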
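Material: C. neoformans cells | Amount: Yeast cell density of 5 × 10^6 cells/mL | Medium: Fresh YPD growth medium | Dosing: Single dose | Times: Static 4 h at 37 °C with compound, 1 h detection | Detection: AK luminescence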
dFosB activator = activators of mouse delta FosB homodimer; P13346; purified delta FosB, TAMRA-CDK5 oligo fluorescence polarization; percent of positive-control signal above neutral wells; activation, % at 25 µM; hit rate 0.99% among 340,000; AID 493131;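 active = mean activation above about 17%, with every replicate also reaching it, limit read from the data, passing the limit was not always enough; inconclusive = only one of the two conditions met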
PAX8 reporter = PAX8 transcriptional activity inhibition; RMG-I TPO-luciferase reporter, SteadyGlo, 24 h; hit rate 1.2% among 360,000; AID 652154; inhibition, % at 12.6 µM;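 active = mean replicate inhibition at least 60% with every replicate also reaching 60%; inconclusive = only one of the two criteria is met; inactive = mean below 60% and not all replicates reaching 60%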;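 note: luciferase light reporting Pax8 driven TPO promoter activity; plate controls were median of neutral control wells for no effect and mitoxantrone controls for full effect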
CDK5 p35 inh = blocks human CDK5/p35 kinase activity | inhibition, % at 10 µM | Q00535+Q15078 | hit rate 0.01% among 330,000 | Recombinant CDK5/p35, ADP-Glo luminescence, 60 min;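 active = highest replicate inhibition of at least 50% and at least 75% of replicates reaching 50%; inconclusive = only one of the two criteria met; inactive = both criteria failed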;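 note: plate controls were DMSO neutral control for no effect and GW8510 at 10 µM for full effect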
Target sequence (Q00535 whole entry, looked up): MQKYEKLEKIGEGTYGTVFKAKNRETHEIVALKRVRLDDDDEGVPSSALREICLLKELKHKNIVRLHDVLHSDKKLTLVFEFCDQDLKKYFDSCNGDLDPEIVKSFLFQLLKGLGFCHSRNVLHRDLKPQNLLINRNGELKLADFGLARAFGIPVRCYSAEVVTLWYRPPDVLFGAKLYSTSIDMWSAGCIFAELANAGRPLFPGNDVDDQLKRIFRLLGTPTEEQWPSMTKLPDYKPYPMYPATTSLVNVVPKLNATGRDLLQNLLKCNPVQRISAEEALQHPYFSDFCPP
Target sequence (Q15078 whole entry, looked up): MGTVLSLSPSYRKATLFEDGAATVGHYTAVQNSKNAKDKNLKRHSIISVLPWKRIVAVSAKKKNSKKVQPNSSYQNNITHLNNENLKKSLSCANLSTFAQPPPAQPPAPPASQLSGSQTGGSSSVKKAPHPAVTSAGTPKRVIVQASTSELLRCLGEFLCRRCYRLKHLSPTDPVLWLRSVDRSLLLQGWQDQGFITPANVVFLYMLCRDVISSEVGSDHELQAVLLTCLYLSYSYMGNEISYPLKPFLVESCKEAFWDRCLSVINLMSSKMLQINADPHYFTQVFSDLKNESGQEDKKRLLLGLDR
Env fusion inh = blocks HIV Env-driven cell-cell fusion. HeLa-JRFL Env/CEM21 cell fusion, luciferase. hit rate 1.1% among 360,000. AID 651610. inhibition, % at 12.3 µM;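 active = mean replicate inhibition score of at least 50 and every replicate individually at or above 50; inconclusive = only one of the two criteria met; inactive = mean below 50 and not all replicates reaching 50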;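 note: 0% = plate neutral controls and 100% = maraviroc near 300 nM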
Starred values were filed as active, the others as inactive; ? = inconclusive; . = not tested or not shown; [ ] = remark or other dose. A selection: hits, their analogues and other compounds. The true share with any hit is near 2.9%.

SMILES | GSIS activator | Cneo AK release | dFosB activator | PAX8 reporter | CDK5 p35 inh | Env fusion inh
O=C(Nc1ccc2oc(-c3ccncc3)nc2c1)c1c(F)c(F)c(F)c(F)c1F | . | 0 | -3 | . | -1 | -42
Nc1nc(Nc2ccccc2)nc(NCc2ccccc2)c1[N+](=O)[O-] | 12 | . | 34* | 14 | 1 | 8
C[C@H]1CN([C@@H](C)CO)C(=O)c2cccc(N(C)C)c2O[C@@H]1CN(C)S(=O)(=O)c1ccc(Cl)cc1 | 3 | -7 | . | -4 | . | .
O=C(CCCN1C(=O)/C(=C/c2ccccc2Cl)SC1=S)Nc1cccnc1 | -5 | 0 | 0 | 81* | -2 | 24
N#C[C@@H]1[C@H](c2ccccc2C2=CCCCC2)[C@H](CO)N1C(=O)c1ccccn1 | -11 | . | . | -4 | . | .
C[C@@H]1CN([C@@H](C)CO)S(=O)(=O)c2ccc(-c3ccc(C(=O)N(C)C)cc3)cc2O[C@@H]1CN(C)C(=O)C1CC1 | 13 | . | . | . | . | 10[16.7 µM]
COc1ccc(C(C)NC(=O)c2ccc(Br)cc2)cc1OC (stereo not given) | . | -2 | -3 | 138* | 1 | .
CCC(=O)N[C@@H]1CC[C@H](CCNC(=O)Nc2ccc(C(F)(F)F)cc2)O[C@H]1CO | -18 | -4 | . | -52 | . | 4[16.7 µM]
N#C[C@H]1[C@@H](c2ccc(/C=C/c3ccccc3)cc2)[C@@H](CO)N1C(=O)Cc1ccccn1 | -8 | 54 | . | -7 | . | -2[16.7 µM]
O=C(Nc1ccc(N2CCN(C(=O)c3ccc(Cl)cc3)CC2)cc1)c1ccc2c(c1)OCCO2 | -31 | 2 | -6 | . | -1 | 86*
COc1cc(CNc2ncnc3c2ncn3[C@H]2CN(Cc3ccc(C(=O)O)cc3)C[C@@H](CO)O2)cc(OC)c1OC | -9 | -1 | . | 13 | . | -20
CCOC(=O)[C@@H](C)NS(=O)(=O)N(Cc1ccccc1)[C@H](C(=O)OC)C(C)C | -11 | 0 | -2 | -8 | 1 | 47
N#Cc1nc(NCC(F)F)nc(Nc2cc(F)cc(F)c2)n1 | 29 | -7 | -11 | 98* | -5 | -60
C[C@@H]1CN([C@@H](C)CO)C(=O)c2cc(NS(=O)(=O)c3ccc(Cl)cc3)ccc2O[C@@H](C)CCCCO[C@@H]1CN(C)C(=O)CCCN(C)C | 5 | 2 | . | -2 | . | -38[16.7 µM]
CN(C)c1ccc(-n2cccc2/C=C/[N+](=O)[O-])cc1 | -3 | -1 | -6 | 72* | 2 | -30
Fc1ccc(-c2nc(-c3cccs3)[nH]c2-c2ccc(F)cc2)cc1 | 14 | -6 | -4 | 46 | 0 | .
Nc1c(C(=O)N2CCCCC2)sc2nc3c(cc12)CCCC3 | -8 | 6 | -10 | -226 | -1 | -63
CCCCN(C)CCCNC(=O)c1cc(=O)[nH]c2ccc(S(=O)(=O)N3CCCCC3C)cc12 (stereo not given) | -6 | . | -9 | 9 | 0 | 60*
C[C@H]1CCCCO[C@@H](CN(C)Cc2ccc(C(F)(F)F)cc2)[C@@H](C)CN([C@@H](C)CO)C(=O)c2cc(NC(=O)Nc3cccc4ccccc34)ccc2O1 | -2 | -4 | . | -5 | . | 61*[16.7 µM]
CCOC(=O)C(=O)Nc1ccc(S(=O)(=O)Nc2ncccn2)cc1 | 16 | 0 | 2 | . | -2 | -4
O=C(O)c1cc2c([nH]c1=O)CCCC2 | . | 0 | 5 | 9 | -1 | 33
O=C(Nc1ccc(Oc2ccc(NC(=O)Nc3ccc([N+](=O)[O-])cc3)cc2)cc1)Nc1ccc([N+](=O)[O-])cc1 | -14 | 0 | 12 | 7 | 1 | 60*
COc1ccccc1C1c2[nH]c3ccccc3c2C[C@H]2C(=O)N(C3CCN(Cc4ccccc4)CC3)CC(=O)N12 (stereo not given in full) | -19 | 1 | 38* | 9 | 1 | 17
Cn1nnnc1Sc1ncnc2scc(-c3ccc([N+](=O)[O-])cc3)c12 | 11 | 0 | 2 | 108* | 0 | -122
CCC(c1nnnn1Cc1ccco1)N(CCc1ccccc1)Cc1cc2cc(C)ccc2[nH]c1=O (stereo not given) | . | 0 | -27 | . | 0 | .
SMILES | GSIS activator | Cneo AK release | dFosB activator | PAX8 reporter | CDK5 p35 inh | Env fusion inh
C[C@@H]1CCCCO[C@@H](CN(C)C(=O)Nc2ccccc2)[C@H](C)CN([C@H](C)CO)C(=O)c2cc(NC(=O)CCC(F)(F)F)ccc2O1 | -14 | 2 | . | 15 | . | 66*[16.7 µM]
c1ccc(Cn2c3ccccc3c3nnc(SCCN4CCCCC4)nc32)cc1 | . | 5 | . | 0 | . | 7
CC(=O)N[C@H]1CC[C@@H](CCNC(=O)C2CCC2)O[C@H]1CO | -10 | 112* | . | -14 | . | -2[16.7 µM]
O=C(Cn1nc(CNc2ccc(Cl)cc2)[n+]2c1CCCCC2)c1ccc(Br)cc1 | 21 | 16 | 5 | 1 | 1 | -5
CC(NC(=O)CN(C)CC(=O)Nc1ccc(Cl)c(C(F)(F)F)c1)c1ccccc1 (stereo not given) | -28 | 0 | -10 | 13 | -2 | 103*
Cc1nc2ncnn2c(N2CCCC(C(=O)Nc3ccc4c(c3)CCC4)C2)c1C (stereo not given) | -30 | 1 | -14 | . | 0 | 78*
O=C(NCCc1ccncc1)[C@H]1[C@H](CO)[C@H]2Cn3c(ccc(C4=CCCCC4)c3=O)[C@@H]1N2CC1CC1 | -7 | . | . | . | . | 15[16.7 µM]
CCCC(=O)N1CC2(CCN(Cc3nccs3)CC2)c2c([nH]c3cc(OC)ccc23)[C@H]1CO | -8 | . | . | 2 | . | .
O=C(N=Nc1c(O)[nH]c2ccccc12)c1cc(-c2cccs2)[nH]n1 | 2 | -3 | 71* | 3 | 3 | -4
Nc1ccc2c(c1)Cc1cc(Cl)c(Cl)cc1-2 | . | 1 | -7 | -98 | 2 | 60*
